Experimental data from publication PMC6570502 (Chembiochem : a European journal of chemical biology, 2019).
Changes are numbered by the printed parent chain.

Experiments:
wild type KDM4A = molecular target: T1, wild type KDM4A (Homo sapiens, UniProt O75164); assay: MALDI demethylase assay, H3K9me3 substrate peptide, wild type enzyme; type: biochemical
T1 sequence (O75164 1-1064): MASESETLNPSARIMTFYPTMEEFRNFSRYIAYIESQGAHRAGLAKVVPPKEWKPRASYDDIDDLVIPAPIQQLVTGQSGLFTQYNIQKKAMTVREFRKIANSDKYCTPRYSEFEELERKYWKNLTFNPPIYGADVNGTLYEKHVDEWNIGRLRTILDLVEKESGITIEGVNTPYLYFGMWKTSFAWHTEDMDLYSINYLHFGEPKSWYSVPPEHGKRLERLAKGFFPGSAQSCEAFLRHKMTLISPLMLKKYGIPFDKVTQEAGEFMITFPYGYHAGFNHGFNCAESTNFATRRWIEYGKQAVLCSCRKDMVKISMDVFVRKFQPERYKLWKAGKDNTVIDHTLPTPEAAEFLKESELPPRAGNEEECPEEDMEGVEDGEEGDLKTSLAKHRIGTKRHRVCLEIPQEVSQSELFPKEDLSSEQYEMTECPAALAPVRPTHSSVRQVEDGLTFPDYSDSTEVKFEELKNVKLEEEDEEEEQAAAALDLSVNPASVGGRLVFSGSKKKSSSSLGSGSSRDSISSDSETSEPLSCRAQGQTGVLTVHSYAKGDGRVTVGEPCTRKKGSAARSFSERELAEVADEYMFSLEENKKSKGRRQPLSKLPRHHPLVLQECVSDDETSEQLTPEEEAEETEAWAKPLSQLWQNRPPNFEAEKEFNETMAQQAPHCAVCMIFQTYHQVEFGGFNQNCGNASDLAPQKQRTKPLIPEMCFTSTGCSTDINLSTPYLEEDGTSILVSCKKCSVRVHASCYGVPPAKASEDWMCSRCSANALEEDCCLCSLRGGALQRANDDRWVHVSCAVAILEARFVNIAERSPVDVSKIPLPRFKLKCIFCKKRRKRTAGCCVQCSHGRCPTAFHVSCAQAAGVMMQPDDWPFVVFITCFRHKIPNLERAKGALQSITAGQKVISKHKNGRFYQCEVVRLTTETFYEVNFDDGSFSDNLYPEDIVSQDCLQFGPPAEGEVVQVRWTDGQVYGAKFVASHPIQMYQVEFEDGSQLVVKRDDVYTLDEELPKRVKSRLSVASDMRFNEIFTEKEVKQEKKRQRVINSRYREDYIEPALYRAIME

2KG-dependent enzymes = conditions: broad-spectrum inhibitors of 2KG-dependent enzymes; cited from earlier work
KDM4A S288G mutant = molecular target: T2, KDM4A S288G mutant (Homo sapiens, UniProt O75164, S288G); assay: MALDI demethylase assay, H3K9me3 substrate peptide, S288G mutant; type: biochemical
T2 sequence (O75164 1-1064 S288G): T1 sequence (O75164 1-1064) with S288G
Method in brief: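 KDM4A mutant demethylation of H3K9me3 peptide, read by MALDI-MS and expressed as % inhibition of demethylase activity, with wild type and the four active-site mutants run under the same conditions. The 2KG cofactor was cut from the 1 mM of the initial activity assay to 50 μM, about 3–4-fold above the enzymes' 2KG KM. KM came from an FDH/NAD+-coupled NADH fluorescence assay.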

[1] = 100 μM compound, 50 μM 2KG, MALDI-MS
[2] = scaffold test under the optimized assay conditions (50 μM 2KG), Figure S7

Row | inhibition of demethylase activity (wild type KDM4A; [1]) | inhibition of demethylase activity (wild type KDM4A; [2]) | inhibition of demethylase activity (KDM4A S288G mutant; [1]) | inhibition of demethylase activity (KDM4A S288G mutant; [2]) | Structure (SMILES) | IC50 (2KG-dependent enzymes)
1 | significantly inhibited | inhibited | significantly inhibited | inhibited | O=C(O)CNC(=O)C(=O)O [compound 2, N-oxalylglycine] | micromolar range
2 | – | inhibited | – | inhibited | O=C(O)c1ccc(O)c2ncccc12 [IOX1, 5-carboxy-8-hydroxyquinone] | micromolar range
